# Active and inactive are the calls of the source. The rule behind the calls is not given here.
# System: BJ
# Assay: Selectivity index, ratio of IC50 for human BJ cells to IC50 for human K562 cells
# Format: functional
# Conditions: not given
row,SMILES,Ratio IC50
1,O=C(NN=C(c1ccccn1)c1ccccn1)c1ccc2c3c(ccc2c1)N1Cc2c(ccc4cc(C(=O)NN=C(c5ccccn5)c5ccccn5)ccc24)N(C3)C1,2.4

# System: Nucleic Acid
# Assay: Binding affinity to DNA (unknown origin) assessed as DNA intercalation by UV-visible spectrophotometry in presence of Zn2+
# Format: nucleic-acid assay
# Conditions: not given
row,SMILES,Activity
1,O=C(NN=C(c1ccccn1)c1ccccn1)c1ccc2c3c(ccc2c1)N1Cc2c(ccc4cc(C(=O)NN=C(c5ccccn5)c5ccccn5)ccc24)N(C3)C1,Active

# System: BJ
# Assay: Selectivity index, ratio of IC50 for human BJ cells to IC50 for human K562-TAX cells
# Format: functional
# Conditions: not given
row,SMILES,Ratio IC50
1,O=C(NN=C(c1ccccn1)c1ccccn1)c1ccc2c3c(ccc2c1)N1Cc2c(ccc4cc(C(=O)NN=C(c5ccccn5)c5ccccn5)ccc24)N(C3)C1,2.8

# System: CCRF-CEM
# Assay: Cell cycle arrest in human CCRF-CEM cells assessed as accumulation at S phase at 5 times IC50 after 24 hrs by propidium iodide staining-based flow cytometry
# Format: functional
# Conditions: not given
# Summary of the method: (§1)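 Cells were then fixed in 70% ethanol, washed in hypotonic citrate buffer, treated with RNase (50 µg/mL) and stained with propidium iodide. Flow cytometry used a 488 nm laser. Apoptosis was scored as the percentage of particles with propidium content below G0/G1.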
row,SMILES,Activity
1,O=C(NN=C(c1ccccn1)c1ccccn1)c1ccc2c3c(ccc2c1)N1Cc2c(ccc4cc(C(=O)NN=C(c5ccccn5)c5ccccn5)ccc24)N(C3)C1,68.14%

# System: BJ
# Assay: Selectivity index, ratio of IC50 for human BJ cells to IC50 for human CCRF-CEM cells
# Format: functional
# Conditions: pooled result: one value given for 2 cell lines, strains, targets or settings
row,SMILES,Ratio IC50
1,O=C(NN=C(c1ccccn1)c1ccccn1)c1ccc2c3c(ccc2c1)N1Cc2c(ccc4cc(C(=O)NN=C(c5ccccn5)c5ccccn5)ccc24)N(C3)C1,1.7

# System: CCRF-CEM
# Assay: Cell cycle arrest in human CCRF-CEM cells assessed as accumulation at G0/G1 phase at IC50 after 24 hrs by propidium iodide staining-based flow cytometry
# Format: functional
# Conditions: not given
# Summary of the method: as §1
row,SMILES,Activity
1,O=C(NN=C(c1ccccn1)c1ccccn1)c1ccc2c3c(ccc2c1)N1Cc2c(ccc4cc(C(=O)NN=C(c5ccccn5)c5ccccn5)ccc24)N(C3)C1,28.27%

# System: K562
# Assay: Cytostatic activity against human K562 cells after 72 hrs by MTT assay
# Format: functional, cell-based
# Conditions: K562, 72 h
# Summary of the method: (§2)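 Cells were seeded at 25,000–30,000 per well and pre-incubated for 24 h at 37°C in 5% CO2. Four-fold compound dilutions were added in duplicate and incubated for 72 h. MTT was added for 1–4 h, and formazan was dissolved in 10% aq SDS (pH 5.5) overnight at 37°C. OD was read at 540 nm. IC50 came from dose-response curves, mean ± SD of eight independent experiments.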
row,SMILES,IC50
1,O=C(NN=C(c1ccccn1)c1ccccn1)c1ccc2c3c(ccc2c1)N1Cc2c(ccc4cc(C(=O)NN=C(c5ccccn5)c5ccccn5)ccc24)N(C3)C1,640 nM

# System: not listed separately
# Assay: Cytostatic activity against human p53-/- HCT116 cells after 72 hrs by MTT assay
# Format: functional, cell-based
# Conditions: HCT-116, 72 h
# Summary of the method: as §2
row,SMILES,IC50
1,O=C(NN=C(c1ccccn1)c1ccccn1)c1ccc2c3c(ccc2c1)N1Cc2c(ccc4cc(C(=O)NN=C(c5ccccn5)c5ccccn5)ccc24)N(C3)C1,780 nM

# System: not listed separately
# Assay: Cytostatic activity against human CEM-DNR cells after 72 hrs by MTT assay
# Format: functional, cell-based
# Conditions: not given
# Summary of the method: as §2
row,SMILES,IC50
1,O=C(NN=C(c1ccccn1)c1ccccn1)c1ccc2c3c(ccc2c1)N1Cc2c(ccc4cc(C(=O)NN=C(c5ccccn5)c5ccccn5)ccc24)N(C3)C1,2080 nM

# System: Staphylococcus aureus
# Assay: Antimicrobial activity against methicillin-resistant Staphylococcus aureus MRSA 4591 up to 200 uM after 24 to 48 hrs by broth microdilution method
# Format: functional, organism-based
# Conditions: not given
row,SMILES,Activity
1,O=C(NN=C(c1ccccn1)c1ccccn1)c1ccc2c3c(ccc2c1)N1Cc2c(ccc4cc(C(=O)NN=C(c5ccccn5)c5ccccn5)ccc24)N(C3)C1,inactive

# System: K562
# Assay: Selectivity index, ratio of IC50 for human MRC5 cells to IC50 for human K562 cells
# Format: functional
# Conditions: not given
row,SMILES,Ratio IC50
1,O=C(NN=C(c1ccccn1)c1ccccn1)c1ccc2c3c(ccc2c1)N1Cc2c(ccc4cc(C(=O)NN=C(c5ccccn5)c5ccccn5)ccc24)N(C3)C1,2.4

# System: not listed separately
# Assay: Cytostatic activity against human HCT116 cells after 72 hrs by MTT assay
# Format: functional, cell-based
# Conditions: HCT-116, 72 h
# Summary of the method: as §2
row,SMILES,IC50
1,O=C(NN=C(c1ccccn1)c1ccccn1)c1ccc2c3c(ccc2c1)N1Cc2c(ccc4cc(C(=O)NN=C(c5ccccn5)c5ccccn5)ccc24)N(C3)C1,460 nM

# System: Escherichia coli
# Assay: Antimicrobial activity against Escherichia coli CCM 3954 up to 200 uM after 24 to 48 hrs by broth microdilution method
# Format: functional, organism-based
# Conditions: not given
row,SMILES,Activity
1,O=C(NN=C(c1ccccn1)c1ccccn1)c1ccc2c3c(ccc2c1)N1Cc2c(ccc4cc(C(=O)NN=C(c5ccccn5)c5ccccn5)ccc24)N(C3)C1,inactive

# System: Escherichia coli
# Assay: Antimicrobial activity against multidrug-resistant Escherichia coli C/16702 up to 200 uM after 24 to 48 hrs by broth microdilution method
# Format: functional, organism-based
# Conditions: not given
row,SMILES,Activity
1,O=C(NN=C(c1ccccn1)c1ccccn1)c1ccc2c3c(ccc2c1)N1Cc2c(ccc4cc(C(=O)NN=C(c5ccccn5)c5ccccn5)ccc24)N(C3)C1,inactive

# System: not listed separately
# Assay: Cytostatic activity against human K562-TAX cells after 72 hrs by MTT assay
# Format: functional, cell-based
# Conditions: not given
# Summary of the method: as §2
row,SMILES,IC50
1,O=C(NN=C(c1ccccn1)c1ccccn1)c1ccc2c3c(ccc2c1)N1Cc2c(ccc4cc(C(=O)NN=C(c5ccccn5)c5ccccn5)ccc24)N(C3)C1,560 nM

# System: BJ
# Assay: Selectivity index, ratio of IC50 for human BJ cells to IC50 for human HCT116 cells
# Format: functional
# Conditions: not given
row,SMILES,Ratio IC50
1,O=C(NN=C(c1ccccn1)c1ccccn1)c1ccc2c3c(ccc2c1)N1Cc2c(ccc4cc(C(=O)NN=C(c5ccccn5)c5ccccn5)ccc24)N(C3)C1,3.4

# System: not listed separately
# Assay: Metal chelating activity of the compound assessed as formation of Ni2+ complex by UV-vis spectrometry
# Format: physicochemical
# Conditions: not given
row,SMILES,Activity
1,O=C(NN=C(c1ccccn1)c1ccccn1)c1ccc2c3c(ccc2c1)N1Cc2c(ccc4cc(C(=O)NN=C(c5ccccn5)c5ccccn5)ccc24)N(C3)C1,Active

# System: CCRF-CEM
# Assay: Cell cycle arrest in human CCRF-CEM cells assessed as accumulation at G0/G1 phase at 5 times IC50 after 24 hrs by propidium iodide staining-based flow cytometry
# Format: functional
# Conditions: not given
# Summary of the method: as §1
row,SMILES,Activity
1,O=C(NN=C(c1ccccn1)c1ccccn1)c1ccc2c3c(ccc2c1)N1Cc2c(ccc4cc(C(=O)NN=C(c5ccccn5)c5ccccn5)ccc24)N(C3)C1,3.63%

# System: Candida albicans
# Assay: Antifungal activity against Candida albicans up to 200 uM after 24 to 48 hrs by broth microdilution method
# Format: functional, organism-based
# Conditions: not given
row,SMILES,Activity
1,O=C(NN=C(c1ccccn1)c1ccccn1)c1ccc2c3c(ccc2c1)N1Cc2c(ccc4cc(C(=O)NN=C(c5ccccn5)c5ccccn5)ccc24)N(C3)C1,inactive

# System: Staphylococcus aureus
# Assay: Antimicrobial activity against Staphylococcus aureus CCM 3953 up to 200 uM after 24 to 48 hrs by broth microdilution method
# Format: functional, organism-based
# Conditions: not given
row,SMILES,Activity
1,O=C(NN=C(c1ccccn1)c1ccccn1)c1ccc2c3c(ccc2c1)N1Cc2c(ccc4cc(C(=O)NN=C(c5ccccn5)c5ccccn5)ccc24)N(C3)C1,inactive

# System: MRC5
# Assay: Cytostatic activity against human MRC5 cells after 72 hrs by MTT assay
# Format: ADME, cell-based
# Conditions: MRC5, 72 h
# Summary of the method: as §2
row,SMILES,IC50
1,O=C(NN=C(c1ccccn1)c1ccccn1)c1ccc2c3c(ccc2c1)N1Cc2c(ccc4cc(C(=O)NN=C(c5ccccn5)c5ccccn5)ccc24)N(C3)C1,1030 nM

# System: CCRF-CEM
# Assay: Induction of apoptosis in human CCRF-CEM cells assessed as mitotic cells at 5 times IC50 after 24 hrs by pH3Ser10+ labeling-based flow cytometry
# Format: functional
# Conditions: not given
row,SMILES,Activity
1,O=C(NN=C(c1ccccn1)c1ccccn1)c1ccc2c3c(ccc2c1)N1Cc2c(ccc4cc(C(=O)NN=C(c5ccccn5)c5ccccn5)ccc24)N(C3)C1,1.72%

# From ChEMBL document CHEMBL3400013, “Synthesis and biological activity evaluation of hydrazone derivatives based on a Tröger's base skeleton” (Bioorg Med Chem, 2015)
